Legend:
[1] = Metabolic stability (% remaining at 30 mins) in human S9.; format: ADME; details: human S9 fraction
How it was run: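 Incubated 30 min with human liver S9 (2 mg/mL protein, NADH added), n=2. Reported as % parent remaining.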

[2] = target: T1, Peroxisomal acyl-coenzyme A oxidase 1 (Rattus norvegicus) (UniProt P07872); assay: Inhibition of rat heart mitochondrial Palmitoyl-CoA oxidation at 30 uM
T1 sequence (whole entry): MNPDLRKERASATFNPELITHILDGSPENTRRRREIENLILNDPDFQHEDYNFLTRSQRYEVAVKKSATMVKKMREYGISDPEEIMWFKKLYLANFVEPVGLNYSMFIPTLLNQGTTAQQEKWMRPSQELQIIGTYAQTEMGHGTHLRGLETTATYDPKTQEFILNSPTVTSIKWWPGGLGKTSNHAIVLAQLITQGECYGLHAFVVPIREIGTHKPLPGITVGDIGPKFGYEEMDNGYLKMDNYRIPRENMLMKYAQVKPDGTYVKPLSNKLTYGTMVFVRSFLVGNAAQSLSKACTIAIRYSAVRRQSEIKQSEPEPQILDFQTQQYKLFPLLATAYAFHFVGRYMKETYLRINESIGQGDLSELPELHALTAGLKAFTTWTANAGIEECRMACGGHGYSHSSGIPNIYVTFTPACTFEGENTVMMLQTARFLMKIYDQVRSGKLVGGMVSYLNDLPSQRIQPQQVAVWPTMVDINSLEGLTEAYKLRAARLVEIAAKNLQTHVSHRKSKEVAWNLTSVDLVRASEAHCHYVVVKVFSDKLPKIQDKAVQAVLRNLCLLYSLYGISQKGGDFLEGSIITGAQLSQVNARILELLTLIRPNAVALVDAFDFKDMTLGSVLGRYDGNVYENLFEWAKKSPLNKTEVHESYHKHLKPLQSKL
How it was run: (§1)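 Rat heart mitochondrial preparations incubated with 1-[¹⁴C]-palmitoylCoA as the long-chain fatty acid oxidation substrate. Oxidation inhibition was reported as % inhibition at the listed test concentration, averaged from two or three measurements.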

Cavia porcellus [3] = species: Cavia porcellus; assay: Electrophysiological effect on isolated guinea pig heart as change in coronary perfusion pressure at 3 uM; format: functional
Cavia porcellus [4] = species: Cavia porcellus; assay: Electrophysiological effect on isolated guinea pig heart as change in H-V interval at 3 uM; format: functional
Cavia porcellus [5] = species: Cavia porcellus; assay: Electrophysiological effect on isolated guinea pig heart as change in S-H interval at 3 uM; format: functional
Cytochrome P450 1A2 = target: T2, Cytochrome P450 1A2 (Homo sapiens, UniProt P05177); assay: Inhibition of human cytochrome P450 1A2
T2 sequence (P05177 whole entry): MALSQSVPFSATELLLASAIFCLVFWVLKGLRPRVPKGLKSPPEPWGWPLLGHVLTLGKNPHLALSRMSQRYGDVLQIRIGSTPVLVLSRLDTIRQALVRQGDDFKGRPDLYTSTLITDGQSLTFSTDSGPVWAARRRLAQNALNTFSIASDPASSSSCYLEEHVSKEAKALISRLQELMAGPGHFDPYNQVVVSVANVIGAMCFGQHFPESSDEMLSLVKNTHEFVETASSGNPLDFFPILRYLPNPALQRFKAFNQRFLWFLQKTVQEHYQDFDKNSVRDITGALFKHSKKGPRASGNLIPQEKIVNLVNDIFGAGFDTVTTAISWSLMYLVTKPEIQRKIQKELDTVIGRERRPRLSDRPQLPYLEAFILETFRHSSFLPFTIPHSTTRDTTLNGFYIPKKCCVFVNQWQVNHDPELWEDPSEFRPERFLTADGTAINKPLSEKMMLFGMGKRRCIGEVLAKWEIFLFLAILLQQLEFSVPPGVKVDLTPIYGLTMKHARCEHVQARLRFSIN

Cytochrome P450 2C9 = Cytochrome P450 2C9 (Homo sapiens, UniProt P11712); assay: Inhibition of cytochrome P450 2C9 (human)
Cytochrome P450 3A4 [6] = target: T3, Cytochrome P450 3A4 (Homo sapiens, UniProt P08684); assay: Inhibition of cytochrome P450 3A4 (human)
[7] = Clearance of compound in rat after 1 mg/kg i.v. administration; format: ADME, organism-based; design: dose 1 mg/kg, route intravenous; details: plasma, iv, read-out: Clp
[8] = Volume of distribution of compound in rat after 1 mg/kg i.v. administration; format: ADME, organism-based; design: dose 1 mg/kg, route intravenous; details: in vivo, iv, read-out: Vdss
[9] = Oral bioavailability in rat (dose 2 mg/kg); format: ADME, organism-based; details: in vivo
[10] = Total concentration in rat after 1 mg/kg i.v. administration in 24 hours; format: ADME, organism-based; design: dose 1 mg/kg, route intravenous; details: in vivo, iv
[11] = Total concentration in rat after 2 mg/kg peroral administration in 24 hours; format: ADME, organism-based; design: dose 2 mg/kg, route oral; details: in vivo, po
[12] = Maximum concentration in rat after 2 mg/kg peroral administration; format: ADME, organism-based; design: dose 2 mg/kg, route oral; details: in vivo, po
[13] = Time to reach maximum concentration in rat after 2 mg/kg peroral administration; format: ADME, organism-based; design: dose 2 mg/kg, route oral; details: in vivo, po
[14] = Half life in rat after 1 mg/kg i.v. administration; format: ADME, organism-based; design: dose 1 mg/kg, route intravenous; details: in vivo, iv
[15] = Half life in rat after 2 mg/kg peroral administration; format: ADME, organism-based; design: dose 2 mg/kg, route oral; details: in vivo, po
Cytochrome P450 3A4 [16] = target: T3, Cytochrome P450 3A4; assay: Inhibition of human cytochrome P450 3A4
[17] = target: T1, Peroxisomal acyl-coenzyme A oxidase 1 (Rattus norvegicus); assay: Inhibition of rat heart mitochondrial Palmitoyl-CoA oxidation at 100 uM; how it was run: as §1

T3 sequence (P08684 whole entry): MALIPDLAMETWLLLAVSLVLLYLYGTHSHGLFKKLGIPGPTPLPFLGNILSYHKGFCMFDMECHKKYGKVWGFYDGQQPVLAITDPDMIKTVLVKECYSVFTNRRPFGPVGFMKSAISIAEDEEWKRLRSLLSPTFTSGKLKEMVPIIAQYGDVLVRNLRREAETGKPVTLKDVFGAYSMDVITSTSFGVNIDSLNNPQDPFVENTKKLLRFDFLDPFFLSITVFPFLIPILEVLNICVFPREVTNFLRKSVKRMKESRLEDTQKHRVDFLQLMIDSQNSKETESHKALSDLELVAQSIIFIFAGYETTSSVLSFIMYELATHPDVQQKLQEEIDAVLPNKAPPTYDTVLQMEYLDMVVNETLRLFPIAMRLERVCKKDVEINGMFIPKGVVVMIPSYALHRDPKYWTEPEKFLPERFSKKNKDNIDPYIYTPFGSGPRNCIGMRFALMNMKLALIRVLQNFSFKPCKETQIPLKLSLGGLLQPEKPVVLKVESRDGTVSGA
Chain of Cytochrome P450 2C9 (P11712 whole entry): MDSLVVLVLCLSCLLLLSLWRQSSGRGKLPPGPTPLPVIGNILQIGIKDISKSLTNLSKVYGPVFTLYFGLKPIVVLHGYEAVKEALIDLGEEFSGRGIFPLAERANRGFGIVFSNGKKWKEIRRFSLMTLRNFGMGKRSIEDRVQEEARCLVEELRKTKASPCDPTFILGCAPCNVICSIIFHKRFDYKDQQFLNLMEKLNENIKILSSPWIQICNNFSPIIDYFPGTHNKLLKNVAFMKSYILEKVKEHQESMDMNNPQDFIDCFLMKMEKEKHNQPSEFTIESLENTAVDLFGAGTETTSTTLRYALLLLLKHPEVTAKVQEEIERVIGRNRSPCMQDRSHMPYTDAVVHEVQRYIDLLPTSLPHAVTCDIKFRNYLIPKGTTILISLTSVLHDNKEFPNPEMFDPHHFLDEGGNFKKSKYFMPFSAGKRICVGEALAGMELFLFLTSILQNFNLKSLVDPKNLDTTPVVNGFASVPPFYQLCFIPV

**Q.** With `Cc1nc2cc(OC[C@H](O)CN3CCN(CC(=O)Nc4ccc5c(c4)CCCC5)CC3)ccc2s1` as the molecule, how does the remaining at 0.5 h [1] read?
**A.** The remaining at 0.5 h was 2%.

**Q.** For `Cc1nc2cc(OC[C@H](O)CN3CCN(CC(=O)Nc4ccc(C#N)cc4)CC3)ccc2s1`, which inhibition [2] is on record?
**A.** The inhibition was 42%.

**Q.** With `Cc1nc2cc(OC[C@H](O)CN3CCN(CC(=O)NC4CCCCC4)CC3)ccc2s1` as the molecule, how does the remaining at 0.5 h [1] read?
**A.** Its remaining at 0.5 h is 37%.

**Q.** For `Cc1nc2cc(OC[C@H](O)CN3CCN(CC(=O)NCC4CCCCC4)CC3)ccc2s1`, which remaining at 0.5 h [1] is on record?
**A.** Its remaining at 0.5 h is 29%.

**Q.** With `Cc1nc2cc(OC[C@H](O)CN3CCN(CC(=O)N[C@H](C)c4ccc5ccccc5c4)CC3)ccc2s1` as the molecule, how does the remaining at 0.5 h [1] read?
**A.** Its remaining at 0.5 h is 45%.

**Q.** Which results are given for `Cc1nc2cc(OC[C@H](O)CN3CCN(CC(=O)Nc4cccc(-c5ccccc5)c4)CC3)ccc2s1`?
**A.** remaining at 0.5 h [1]: 58%; Delta CPP (Cavia porcellus [3]): -4.3 mmHg; Delta H-V (Cavia porcellus [4]): 0 ms; Delta S-H (Cavia porcellus [5]): 3 ms; IC50 (Cytochrome P450 1A2): 6 µM; IC50 (Cytochrome P450 2C9): 24 µM; IC50 (Cytochrome P450 3A4 [6]): 37 µM

**Q.** For `Cc1nc2cc(OC[C@H](O)CN3CCN(CC(=O)N[C@@H]4CCc5ccccc54)CC3)ccc2s1`, which inhibition [2] is on record?
**A.** Its inhibition is 50%.

**Q.** Which results are given for `Cc1nc2cc(OC[C@H](O)CN3CCN(CC(=O)Nc4ccc(-c5ccccc5)cc4)CC3)ccc2s1`?
**A.** remaining at 0.5 h [1]: 63%; Delta CPP (Cavia porcellus [3]): -6.6 mmHg; Delta H-V (Cavia porcellus [4]): 0.5 ms; Delta S-H (Cavia porcellus [5]): 5 ms; IC50 (Cytochrome P450 1A2): 31 µM; IC50 (Cytochrome P450 2C9): 30 µM; IC50 (Cytochrome P450 3A4 [6]): 7.9 µM

**Q.** Which remaining at 0.5 h [1] does the source give for `Cc1nc2cc(OC[C@H](O)CN3CCN(CC(=O)N[C@@H](C)c4ccc(F)cc4)CC3)ccc2s1` here?
**A.** The remaining at 0.5 h was 10%.

**Q.** With `Cc1nc2cc(OC[C@H](O)CN3CCN(CC(=O)Nc4c(C)cccc4C)CC3)ccc2s1` as the molecule, how does the clearance [7] read?
**A.** Its clearance is 54.5 mL/min/kg.

**Q.** What about the Vd [8] of the same molecule?
**A.** Its Vd is 6.2 L/kg.

**Q.** And the bioavailability [9]?
**A.** Its bioavailability is 19.5%.

**Q.** And the AUC at 24 h [10]?
**A.** Its AUC at 24 h is 313 ng·h/mL.

**Q.** And the AUC at 24 h [11]?
**A.** The AUC at 24 h was 61.1 ng·h/mL.

**Q.** What about the remaining at 0.5 h [1] of the same molecule?
**A.** Its remaining at 0.5 h is 50%.

**Q.** And the Cmax [12]?
**A.** The Cmax was 26.1 ng/mL.

**Q.** What about the Tmax [13] of the same molecule?
**A.** The Tmax was 49.8 min.

**Q.** And the half-life [14]?
**A.** Its half-life is 84 min.

**Q.** And the half-life [15]?
**A.** Its half-life is 72 min.

**Q.** What about the “Delta CPP” value (Cavia porcellus [3]) of the same molecule?
**A.** The value was -8 mmHg.

**Q.** What about the “Delta H-V” value (Cavia porcellus [4]) of the same molecule?
**A.** The value was 4 ms.

**Q.** And the “Delta S-H” value (Cavia porcellus [5])?
**A.** The value was 3 ms.

**Q.** What about the IC50 (Cytochrome P450 3A4 [16]) of the same molecule?
**A.** Its IC50 is 23 µM.

**Q.** What about the IC50 (Cytochrome P450 1A2) of the same molecule?
**A.** Its IC50 is > 100 µM.

**Q.** What about the IC50 (Cytochrome P450 2C9) of the same molecule?
**A.** The IC50 was > 100 µM.

**Q.** Which inhibition [2] does the source give for `Cc1nc2cc(OC[C@H](O)CN3CCN(CC(=O)Nn4nnc5ccccc54)CC3)ccc2s1` here?
**A.** The inhibition was 16%.

**Q.** Which remaining at 0.5 h [1] does the source give for `Cc1nc2cc(OC[C@H](O)CN3CCN(CC(=O)N[C@H]4CCCc5ccccc54)CC3)ccc2s1` here?
**A.** Its remaining at 0.5 h is 2%.

**Q.** For `Cc1ccc(NC(=O)CN2CCN(C[C@@H](O)COc3ccc4sc(C)nc4c3)CC2)cc1`, which remaining at 0.5 h [1] is on record?
**A.** Its remaining at 0.5 h is 51%.

**Q.** For `Cc1nc2cc(OC[C@H](O)CN3CCN(CC(=O)Nc4ccc(C(N)=O)cc4)CC3)ccc2s1`, which inhibition [17] is on record?
**A.** The inhibition was 35%.

**Q.** With `Cc1nc2cc(OC[C@H](O)CN3CCN(CC(=O)Nc4ccccc4)CC3)ccc2s1` as the molecule, how does the remaining at 0.5 h [1] read?
**A.** The remaining at 0.5 h was 47%.

**Q.** Which remaining at 0.5 h [1] does the source give for `Cc1nc2cc(OC[C@H](O)CN3CCN(CC(=O)Nc4ccc(Oc5ccc(Cl)cc5)cc4)CC3)ccc2s1` here?
**A.** The remaining at 0.5 h was 64%.

**Q.** With `Cc1nc2cc(OC[C@H](O)CN3CCN(CC(=O)N[C@@H](C)c4ccccc4)CC3)ccc2s1` as the molecule, how does the remaining at 0.5 h [1] read?
**A.** Its remaining at 0.5 h is 23%.

**Q.** Which remaining at 0.5 h [1] does the source give for `Cc1nc2cc(OC[C@H](O)CN3CCN(CC(=O)Nc4ccc(Oc5ccccc5)cc4)CC3)ccc2s1` here?
**A.** Its remaining at 0.5 h is 18%.

**Q.** With `Cc1nc2cc(OC[C@H](O)CN3CCN(CC(=O)N[C@@H](C)c4cccc5ccccc45)CC3)ccc2s1` as the molecule, how does the remaining at 0.5 h [1] read?
**A.** Its remaining at 0.5 h is 10%.

**Q.** Which remaining at 0.5 h [1] does the source give for `Cc1nc2cc(OC[C@H](O)CN3CCN(CC(=O)Nc4ccc5c(c4)CCC5)CC3)ccc2s1` here?
**A.** Its remaining at 0.5 h is 15%.

**Q.** With `Cc1nc2cc(OC[C@H](O)CN3CCN(CC(=O)Nc4cccc5[nH]ccc45)CC3)ccc2s1` as the molecule, how does the remaining at 0.5 h [1] read?
**A.** The remaining at 0.5 h was 35%.

**Q.** For `Cc1nc2cc(OC[C@H](O)CN3CCN(CC(=O)N[C@H]4CCc5ccccc54)CC3)ccc2s1`, which remaining at 0.5 h [1] is on record?
**A.** The remaining at 0.5 h was 1%.

Reference: ChEMBL document CHEMBL1148425, “New fatty acid oxidation inhibitors with increased potency lacking adverse metabolic and electrophysiological properties” (Bioorg Med Chem Lett, 2004)
